Test results published in ChEMBL document CHEMBL1132240, “Design and synthesis of modified quinolones as antitumoral acridones” (J Med Chem, 1999).

Legend:
[1] = system: HL-60; test: Cytotoxic activity against Human promyelocytic Leukemia HL-60 Concentration of agent required to reduce cell viability by 90%; assay type: functional
Procedure, shortened: (§1)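 Modified MTT assay. Cells seeded per well with graded drug: CHO 2.5 × 10^3, B16 5 × 10^3, P388 and LLC 10^4, HL-60 and LoVo 5 × 10^4. After 68 h, MTT (2.5 mg/mL) added for 4 h at 37 °C. Formazan dissolved in DMSO and A550 read. Inhibition taken as fractional A550 decrease vs control. IC50/IC90 from Chou's median-effect equation.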

[2] = system: P388; test: Cytotoxic activity against Murine Lymphocytic Leukemia P388 Concentration of agent required to reduce cell viability by 50%; assay type: functional, cell-based; conditions: Mus musculus; procedure, shortened: as §1
[3] = system: P388; test: Cytotoxic activity Murine Lymphocytic Leukemia P388 Concentration of agent required to reduce cell viability by 90%; assay type: functional; conditions: Mus musculus; procedure, shortened: as §1
[4] = system: HL-60; test: Cytotoxic activity against Human promyelocytic Leukemia HL-60 Concentration of agent required to reduce cell viability by 50%; assay type: functional, cell-based; procedure, shortened: as §1
[5] = system: CHO; test: Cytotoxic activity against solid tumor, CHO (Chinese hamster ovaric carcinoma) Concentration of agent required to reduce cell viability by 50%; assay type: functional, cell-based; conditions: Cricetulus griseus; procedure, shortened: as §1
[6] = organism: Homo sapiens; test: Relative cytotoxicity against Human bone marrow samples; Value is in range, activity expressed as IC90; assay type: functional
Procedure, shortened: (§2)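 Second-stage assay on HL-60 (5 × 10^4/well) and soybean-agglutinin-negative mononuclear marrow cells (5 × 10^5/well) from six healthy donors. Four wells per concentration, 48 h at 37 °C, then [125I]iododeoxyuridine plus fluorodeoxyuridine for 18 h. Inhibition from fractional uptake decrease; IC50/IC90 by median-effect equation. Ranges are antilog(mean log ± 2SD); ratios use mean antilogs.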

[7] = Ratio of antilog(mean log IC50 in bone marrow sample) and antolog(mean log IC90) in HL-60); assay type: functional; procedure, shortened: as §2
[8] = system: HL-60; test: Relative cytotoxicity against Human promyelocytic Leukemia(HL-60) cells; Value is in range, activity expressed as IC50; assay type: functional, cell-based; procedure, shortened: as §2
[9] = Ratio of antilog(mean log IC50 in bone marrow sample) and antolog(mean log IC50) in HL-60); assay type: functional; procedure, shortened: as §2
[10] = system: CHO; test: Cytotoxic activity against solid tumor, CHO (Chinese hamster ovaric carcinoma) Concentration of agent required to reduce cell viability by 90%; assay type: functional; conditions: Cricetulus griseus; procedure, shortened: as §1
[11] = system: B16; test: Cytotoxic activity against solid tumor, B16 (murine melanoma) Concentration of agent required to reduce cell viability by 50%; assay type: functional, cell-based; conditions: Mus musculus; procedure, shortened: as §1
[12] = system: HL-60; test: Relative cytotoxicity against Human promyelocytic Leukemia(HL-60) cells; Value is in range, activity expressed as IC90; assay type: functional; procedure, shortened: as §2
[13] = system: B16; test: Cytotoxic activity against solid tumor, B16 (murine melanoma) Concentration of agent required to reduce cell viability by 90%; assay type: functional; conditions: Mus musculus; procedure, shortened: as §1
[14] = organism: Homo sapiens; test: Relative cytotoxicity against Human bone marrow samples; Value is in range, activity expressed as IC50; assay type: functional; procedure, shortened: as §2
[15] = Ratio of antilog(mean log IC90 in bone marrow sample) and antolog(mean log IC90) in HL-60); assay type: functional; procedure, shortened: as §2
[16] = system: Lewis lung carcinoma cell line; test: Cytotoxic activity against solid tumor LLC(Lewis lung carcinoma), concentration of agent required to reduce cell viability by 90%; assay type: functional; conditions: Mus musculus; procedure, shortened: as §1
[17] = system: LoVo; test: Cytotoxic activity against solid tumor, LoVo, (human colon adenocarcinoma) Concentration of agent required to reduce cell viability by 50%; assay type: functional, cell-based; procedure, shortened: as §1
[18] = system: Lewis lung carcinoma cell line; test: Cytotoxic activity against solid tumor LLC(Lewis lung carcinoma), concentration of agent required to reduce cell viability by 50%; assay type: functional, cell-based; conditions: Mus musculus; procedure, shortened: as §1
[19] = system: LoVo; test: Cytotoxic activity against solid tumor, LoVo, (human colon adenocarcinoma) Concentration of agent required to reduce cell viability by 90%; assay type: functional; procedure, shortened: as §1
[20] = system: HL-60; test: Cytotoxic activity against human promyelocytic leukemia HL-60 concentration of agent required to reduce cell viability by 50%; assay type: functional, cell-based; procedure, shortened: as §1
[21] = system: P388; test: Cytotoxic activity against murine lymphocytic leukemia P388 concentration of agent required to reduce cell viability by 50%; assay type: functional, cell-based; conditions: Mus musculus; procedure, shortened: as §1
[22] = system: P388; test: Cytotoxic activity against murine lymphocytic leukemia P388 concentration of agent required to reduce cell viability by 90%; assay type: functional; conditions: Mus musculus; procedure, shortened: as §1
[23] = system: HL-60; test: Cytotoxic activity against human promyelocytic leukemia HL-60 concentration of agent required to reduce cell viability by 90%; assay type: functional; procedure, shortened: as §1

Q: With `CCN(CC)CCn1c2cc(O)c(N)cc2c(=O)c2c(O)cc(O)cc21` as the compound, how does the IC90 [1] read?
A: > 100 µM

Q: And the IC50 [2]?
A: 26 µM

Q: What about the IC90 [3] of the same compound?
A: 56 µM

Q: What about the IC50 [4] of the same compound?
A: > 100 µM

Q: For `CCn1c2cc(N3CCC(O)CC3)c(N)cc2c(=O)c2c(O)cc(O)cc21`, which IC90 [1] is on record?
A: 9.2 µM

Q: What about the IC50 [5] of the same compound?
A: 9.9 µM

Q: And the IC90 [6]?
A: 15.9 µM

Q: And the Ratio [7]?
A: 0.2

Q: What about the IC50 [8] of the same compound?
A: 6.64 µM

Q: What about the Ratio [9] of the same compound?
A: 0.4

Q: And the IC90 [10]?
A: 38 µM

Q: And the IC50 [2]?
A: 3.4 µM

Q: What about the IC90 [3] of the same compound?
A: 9.4 µM

Q: And the IC50 [11]?
A: 26 µM

Q: And the IC90 [12]?
A: 11.7 µM

Q: And the IC90 [13]?
A: > 50 µM

Q: What about the IC50 [4] of the same compound?
A: 5.4 µM

Q: What about the IC50 [14] of the same compound?
A: 1.8 µM

Q: And the Ratio [15]?
A: 1.5

Q: With `CCN(CC)CCn1c2cc(N3CCSCC3)c(N)cc2c(=O)c2c(O)cc(O)cc21` as the compound, how does the IC50 [2] read?
A: 8.8 µM

Q: What about the IC90 [3] of the same compound?
A: 19 µM

Q: For `CCn1c2cc(Cl)c(N)cc2c(=O)c2c(O)cc(O)cc21`, which IC90 [1] is on record?
A: 74 µM

Q: And the IC50 [5]?
A: 5.8 µM

Q: And the IC90 [16]?
A: > 100 µM

Q: And the IC90 [6]?
A: 74.1 µM

Q: What about the Ratio [7] of the same compound?
A: 0.1

Q: And the IC50 [17]?
A: 15 µM

Q: And the IC50 [8]?
A: 17 µM

Q: What about the IC50 [18] of the same compound?
A: 16 µM

Q: And the Ratio [9]?
A: 0.6

Q: What about the IC90 [10] of the same compound?
A: 71 µM

Q: And the IC50 [2]?
A: 1.6 µM

Q: What about the IC90 [3] of the same compound?
A: 13 µM

Q: And the IC50 [11]?
A: 2.8 µM

Q: And the IC90 [12]?
A: 97.5 µM

Q: What about the IC90 [19] of the same compound?
A: > 100 µM

Q: What about the IC90 [13] of the same compound?
A: 28 µM

Q: What about the IC50 [4] of the same compound?
A: 13 µM

Q: What about the IC50 [14] of the same compound?
A: 7.08 µM

Q: What about the Ratio [15] of the same compound?
A: 0.5

Q: Which IC90 [1] does the source give for `CCN(CC)CCn1c2cc(NC)c(N)cc2c(=O)c2c(O)cc(O)cc21` here?
A: 27 µM

Q: What about the IC50 [5] of the same compound?
A: 8.2 µM

Q: What about the IC90 [16] of the same compound?
A: 64 µM

Q: And the IC50 [17]?
A: 26 µM

Q: What about the IC50 [18] of the same compound?
A: 23 µM

Q: And the IC90 [10]?
A: 36 µM

Q: And the IC50 [2]?
A: 3.9 µM

Q: And the IC90 [3]?
A: 7 µM

Q: And the IC50 [11]?
A: 3.8 µM

Q: And the IC90 [19]?
A: 44 µM

Q: And the IC90 [13]?
A: 24 µM

Q: What about the IC50 [4] of the same compound?
A: 9.7 µM

Q: With `CCn1c2cc(N3CCSCC3)c(N)cc2c(=O)c2c(O)cc(O)cc21` as the compound, how does the IC50 [2] read?
A: > 100 µM

Q: And the IC90 [3]?
A: > 100 µM

Q: What does the source list for `CCN(CC)CCn1c2cc(N3CCN(C)CC3)c(N)cc2c(=O)c2c(OC)cc(OC)cc21`?
A: IC50 [20]: 8.3 µM; IC50 [21]: 3.4 µM; IC90 [22]: 5.8 µM; IC90 [23]: 17 µM

Q: For `CCN(CC)CCn1c2cc(N3CCCC3)c(N)cc2c(=O)c2c(O)cc(O)cc21`, which IC90 [1] is on record?
A: > 100 µM

Q: And the IC50 [2]?
A: 9.7 µM

Q: What about the IC90 [3] of the same compound?
A: 21 µM

Q: What about the IC50 [4] of the same compound?
A: 96 µM

Q: What does the source list for `CCN(CC)CCNc1cc2c(cc1N)c(=O)c1c(O)cc(O)cc1n2CC`?
A: IC90 [1]: 46 µM; IC50 [5]: 8.1 µM; IC90 [16]: 46 µM; IC50 [17]: 19 µM; IC50 [18]: 25 µM; IC90 [10]: 17 µM; IC50 [2]: 4.3 µM; IC90 [3]: 11 µM; IC50 [11]: 10 µM; IC90 [19]: 30 µM; IC90 [13]: 38 µM; IC50 [4]: 19 µM

Q: With `CN1CCN(c2cc3c(cc2N)c(=O)c2c(O)cc(O)cc2n3C)CC1` as the compound, how does the IC90 [1] read?
A: 39 µM

Q: What about the IC50 [2] of the same compound?
A: 7.2 µM

Q: And the IC90 [3]?
A: 11 µM

Q: What about the IC50 [4] of the same compound?
A: 24 µM

Q: With `CCn1c2cc(N3CC(C)NC(C)C3)c(N)cc2c(=O)c2c(O)cc(O)cc21` (centres undefined) as the compound, how does the IC90 [1] read?
A: 32 µM

Q: And the IC50 [5]?
A: 12 µM

Q: What about the IC90 [16] of the same compound?
A: 43 µM

Q: What about the IC50 [17] of the same compound?
A: 21 µM

Q: And the IC50 [18]?
A: 29 µM

Q: What about the IC90 [10] of the same compound?
A: 38 µM

Q: What about the IC50 [2] of the same compound?
A: 6.2 µM

Q: What about the IC90 [3] of the same compound?
A: 18 µM

Q: And the IC50 [11]?
A: 22 µM

Q: What about the IC90 [19] of the same compound?
A: 37 µM

Q: And the IC90 [13]?
A: 32 µM

Q: What about the IC50 [4] of the same compound?
A: 21 µM

Q: Which results are given for `COc1cc(O)c2c(=O)c3cc(N)c(N4CCN(C)CC4)cc3n(C)c2c1`?
A: IC50 [20]: 23 µM; IC50 [21]: 3.4 µM; IC90 [22]: 6.8 µM; IC90 [23]: 33 µM
